According to paper PMC6712212 (Drug Design, Development and Therapy, 2019):

Tested on: NSCLC-H292 cells
Test: Flow cytometry cell cycle analysis
Format: cell-based, human
Method in brief: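 Cells were grown in six-well plates and treated 48 hrs, then harvested and centrifuged 5 mins. They were resuspended in precooled PBS, centrifuged again, and fixed in 70% ethanol overnight at 4°C. After a PBS rinse, cells were stained with propidium iodide. Red fluorescence of 1×10^5 cells was measured by flow cytometry with 488 nm excitation.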

Compound: O[C@@H](CS)[C@@H](O)CS [DTT]
- Cell cycle effect (in words): cells were blocked in G0/G1phase
